Paper PMC6144584 (SAGE Open Medicine, 2018)

System: PBMC from prostate cancer patients
Test: Ex vivo IFN-γ ELISPOT assay for immunogenicity
Format: cell-based, human
Conditions: positive control 10 µg/ml, 40 h
Summary of the method: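 Ficoll-isolated patient PBMC, 3×10^5/well in triplicate, on anti-IFN-γ-coated plates (5 μg/ml; blocked with RPMI 1640 + 5% pooled human serum, 1 h, 37°C). Phytohemagglutinin 10 µg/ml; no-peptide medium control; IL-2 20 units/ml in all wells; 40 h, 37°C. Detection: biotin anti-IFN-γ 1 µg/ml final (2 h), avidin-biotin-HRP (1 h), […]. Spots counted automatically; mean SFU/well computed; positive if ≥2× no-peptide wells.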

Substance: phytohemagglutinin
- Positivity index (Patient 2): 57.3
- Positivity index (Patient 5): 197.0
- Positivity index (Patient 6): 154.5
- Positivity index (Patient 7): 131.4
- Positivity index (Patient 9): 186.0
- Positivity index (Patient 10): 253.3
